Laboratory results from ChEMBL document CHEMBL1150387, “Development and experimental validation of a docking strategy for the generation of kinase-targeted libraries” (J Med Chem, 2008).

Experiments:
[1] = target: T1, Calcium/calmodulin-dependent protein kinase type IV (Homo sapiens) (UniProt Q16566); test: Inhibition of CaMK4 at 10 uM by HTRF assay relative to control
T1 sequence (whole entry): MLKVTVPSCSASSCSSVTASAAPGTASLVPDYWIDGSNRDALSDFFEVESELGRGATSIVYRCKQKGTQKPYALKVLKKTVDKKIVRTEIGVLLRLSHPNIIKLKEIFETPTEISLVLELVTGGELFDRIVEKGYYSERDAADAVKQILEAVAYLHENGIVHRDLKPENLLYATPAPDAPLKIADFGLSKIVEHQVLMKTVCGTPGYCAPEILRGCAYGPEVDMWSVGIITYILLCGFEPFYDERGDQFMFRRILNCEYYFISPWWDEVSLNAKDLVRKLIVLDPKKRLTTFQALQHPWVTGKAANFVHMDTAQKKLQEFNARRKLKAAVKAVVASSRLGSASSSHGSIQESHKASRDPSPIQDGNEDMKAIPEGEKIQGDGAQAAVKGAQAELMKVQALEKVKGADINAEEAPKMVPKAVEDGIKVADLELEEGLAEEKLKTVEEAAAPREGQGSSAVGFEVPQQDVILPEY
Outline: (§1)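 HTRF kinase assay, one panel of kinases. Inhibitor stock 50 µM in 100% DMSO; tested at 10 µM. ATP and substrate at final levels near Km. Final buffer: 50 mM Hepes/NaOH pH 7.4, 40 µM Na3VO4, 0.005% Tween-20, 1 mM DTT, MnCl2 or MgCl2 at kinase-dependent levels. Started by adding ATP/substrate. Reaction run at room temperature, time varied by kinase. Detection mix in 50 mM Hepes pH 7.4, 0.1% BSA, 150 mM KF, incubated ≥1 h at room temperature. Activity expressed as % of uninhibited control; n=2.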

[2] = target: Tyrosine-protein kinase ABL1 (Homo sapiens) (UniProt P00519); test: Inhibition of Abl at 10 uM by HTRF assay relative to control; outline: as §1
[3] = target: Mitogen-activated protein kinase 14 (Homo sapiens) (UniProt Q16539); test: Inhibition of p38alpha at 10 uM by HTRF assay relative to control; outline: as §1
[4] = target: T2, Tyrosine-protein kinase ZAP-70 (Homo sapiens) (UniProt P43403); test: Inhibition of ZAP70 at 10 uM by HTRF assay relative to control; outline: as §1
T2 sequence (whole entry): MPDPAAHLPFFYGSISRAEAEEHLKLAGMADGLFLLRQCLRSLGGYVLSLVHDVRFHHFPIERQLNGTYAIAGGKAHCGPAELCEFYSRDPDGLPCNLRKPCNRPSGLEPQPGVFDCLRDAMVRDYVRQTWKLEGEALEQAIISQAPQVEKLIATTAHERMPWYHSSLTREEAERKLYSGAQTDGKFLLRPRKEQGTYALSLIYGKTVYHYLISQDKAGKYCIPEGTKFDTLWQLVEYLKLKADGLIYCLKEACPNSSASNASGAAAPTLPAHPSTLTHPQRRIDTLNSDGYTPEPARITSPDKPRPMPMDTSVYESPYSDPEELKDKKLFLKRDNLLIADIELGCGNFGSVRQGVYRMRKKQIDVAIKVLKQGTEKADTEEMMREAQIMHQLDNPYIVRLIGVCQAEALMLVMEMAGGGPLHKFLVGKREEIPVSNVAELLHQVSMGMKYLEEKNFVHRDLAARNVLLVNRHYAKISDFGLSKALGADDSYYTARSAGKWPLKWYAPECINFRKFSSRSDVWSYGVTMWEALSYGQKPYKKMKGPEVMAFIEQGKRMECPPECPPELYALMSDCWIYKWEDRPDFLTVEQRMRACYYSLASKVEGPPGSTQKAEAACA

[5] = target: Mitogen-activated protein kinase 8 (Homo sapiens) (UniProt P45983); test: Inhibition of JNK1 at 10 uM by HTRF assay relative to control; outline: as §1
[6] = target: T3, Ephrin type-B receptor 4 (Homo sapiens) (UniProt P54760); test: Inhibition of EphB4 at 10 uM by HTRF assay relative to control; outline: as §1
T3 sequence (whole entry): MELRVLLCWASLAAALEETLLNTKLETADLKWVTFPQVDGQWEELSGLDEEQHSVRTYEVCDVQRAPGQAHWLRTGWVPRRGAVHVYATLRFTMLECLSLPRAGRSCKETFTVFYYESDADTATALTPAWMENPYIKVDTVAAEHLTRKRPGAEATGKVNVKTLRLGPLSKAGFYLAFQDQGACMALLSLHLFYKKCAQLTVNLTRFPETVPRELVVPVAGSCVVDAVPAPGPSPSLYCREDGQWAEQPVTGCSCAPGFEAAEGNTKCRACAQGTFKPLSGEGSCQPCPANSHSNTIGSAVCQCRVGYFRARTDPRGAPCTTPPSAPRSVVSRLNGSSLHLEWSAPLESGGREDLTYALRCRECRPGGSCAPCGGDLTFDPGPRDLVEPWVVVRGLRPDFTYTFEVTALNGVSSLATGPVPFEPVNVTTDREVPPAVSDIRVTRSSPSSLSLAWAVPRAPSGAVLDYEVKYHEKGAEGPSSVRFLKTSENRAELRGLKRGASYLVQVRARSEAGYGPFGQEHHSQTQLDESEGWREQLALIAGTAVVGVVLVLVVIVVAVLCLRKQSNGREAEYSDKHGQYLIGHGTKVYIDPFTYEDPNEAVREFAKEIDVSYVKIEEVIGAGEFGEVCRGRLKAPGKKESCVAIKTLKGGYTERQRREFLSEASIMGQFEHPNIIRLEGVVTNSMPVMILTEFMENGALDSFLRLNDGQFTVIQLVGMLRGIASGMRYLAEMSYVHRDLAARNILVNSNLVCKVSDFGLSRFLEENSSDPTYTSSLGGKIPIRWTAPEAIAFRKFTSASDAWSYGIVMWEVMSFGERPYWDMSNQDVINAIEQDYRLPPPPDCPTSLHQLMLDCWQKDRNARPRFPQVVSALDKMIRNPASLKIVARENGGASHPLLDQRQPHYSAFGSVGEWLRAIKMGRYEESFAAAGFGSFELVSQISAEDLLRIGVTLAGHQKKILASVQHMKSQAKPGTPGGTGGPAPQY

[7] = target: Protein kinase C alpha type (Homo sapiens) (UniProt P17252); test: Inhibition of PKCalpha at 10 uM by HTRF assay relative to control; outline: as §1
[8] = Inhibition of AMPKalpha at 10 uM by HTRF assay relative to control; outline: as §1
[9] = Inhibition of PKA at 10 uM by HTRF assay relative to control; outline: as §1
[10] = target: Mitogen-activated protein kinase 1 (Homo sapiens) (UniProt P28482); test: Inhibition of ERK2 at 10 uM by HTRF assay relative to control; outline: as §1
[11] = target: Insulin-like growth factor 1 receptor (Homo sapiens) (UniProt P08069); test: Inhibition of IGF1R at 10 uM by HTRF assay relative to control; outline: as §1
[12] = target: Proto-oncogene tyrosine-protein kinase Src (Homo sapiens) (UniProt P12931); test: Inhibition of Src at 10 uM by HTRF assay relative to control; outline: as §1
Proto-oncogene tyrosine-protein kinase Src (Homo sapiens), sequence (P12931 2-536 limits assumed): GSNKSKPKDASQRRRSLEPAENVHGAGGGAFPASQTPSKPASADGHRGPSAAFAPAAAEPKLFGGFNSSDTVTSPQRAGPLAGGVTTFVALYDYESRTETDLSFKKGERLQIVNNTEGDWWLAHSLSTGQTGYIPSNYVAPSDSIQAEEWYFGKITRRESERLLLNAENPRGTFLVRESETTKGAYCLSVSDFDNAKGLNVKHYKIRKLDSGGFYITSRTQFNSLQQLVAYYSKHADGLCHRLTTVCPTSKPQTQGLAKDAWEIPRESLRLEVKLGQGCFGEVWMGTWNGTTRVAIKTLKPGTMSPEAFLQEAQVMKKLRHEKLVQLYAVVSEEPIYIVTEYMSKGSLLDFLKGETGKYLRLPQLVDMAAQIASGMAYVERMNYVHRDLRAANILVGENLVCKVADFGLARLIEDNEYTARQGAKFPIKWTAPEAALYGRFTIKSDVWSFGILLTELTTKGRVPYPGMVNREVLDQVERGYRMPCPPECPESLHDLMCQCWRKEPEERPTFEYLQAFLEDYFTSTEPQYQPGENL

Mitogen-activated protein kinase 1 (Homo sapiens), sequence (P28482 whole entry): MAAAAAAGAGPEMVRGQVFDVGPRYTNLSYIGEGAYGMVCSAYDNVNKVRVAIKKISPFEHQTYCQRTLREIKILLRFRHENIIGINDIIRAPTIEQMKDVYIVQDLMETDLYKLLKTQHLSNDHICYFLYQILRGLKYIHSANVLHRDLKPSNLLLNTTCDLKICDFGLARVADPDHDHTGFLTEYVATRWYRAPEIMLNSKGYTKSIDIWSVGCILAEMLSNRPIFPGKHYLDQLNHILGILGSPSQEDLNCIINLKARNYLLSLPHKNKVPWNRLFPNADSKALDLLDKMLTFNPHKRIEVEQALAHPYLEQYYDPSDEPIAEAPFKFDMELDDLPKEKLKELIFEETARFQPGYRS
Mitogen-activated protein kinase 14 (Homo sapiens), sequence (Q16539 whole entry): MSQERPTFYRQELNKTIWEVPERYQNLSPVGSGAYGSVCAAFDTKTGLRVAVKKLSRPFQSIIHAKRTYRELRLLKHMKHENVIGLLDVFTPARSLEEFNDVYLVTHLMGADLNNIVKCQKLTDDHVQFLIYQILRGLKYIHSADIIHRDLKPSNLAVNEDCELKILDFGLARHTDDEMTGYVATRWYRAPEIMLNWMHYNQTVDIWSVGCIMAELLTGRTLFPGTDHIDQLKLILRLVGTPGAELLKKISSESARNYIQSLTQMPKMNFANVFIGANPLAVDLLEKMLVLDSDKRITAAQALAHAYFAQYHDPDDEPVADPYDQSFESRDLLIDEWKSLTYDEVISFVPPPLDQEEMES
Insulin-like growth factor 1 receptor (Homo sapiens), sequence (P08069 31-736 limits assumed): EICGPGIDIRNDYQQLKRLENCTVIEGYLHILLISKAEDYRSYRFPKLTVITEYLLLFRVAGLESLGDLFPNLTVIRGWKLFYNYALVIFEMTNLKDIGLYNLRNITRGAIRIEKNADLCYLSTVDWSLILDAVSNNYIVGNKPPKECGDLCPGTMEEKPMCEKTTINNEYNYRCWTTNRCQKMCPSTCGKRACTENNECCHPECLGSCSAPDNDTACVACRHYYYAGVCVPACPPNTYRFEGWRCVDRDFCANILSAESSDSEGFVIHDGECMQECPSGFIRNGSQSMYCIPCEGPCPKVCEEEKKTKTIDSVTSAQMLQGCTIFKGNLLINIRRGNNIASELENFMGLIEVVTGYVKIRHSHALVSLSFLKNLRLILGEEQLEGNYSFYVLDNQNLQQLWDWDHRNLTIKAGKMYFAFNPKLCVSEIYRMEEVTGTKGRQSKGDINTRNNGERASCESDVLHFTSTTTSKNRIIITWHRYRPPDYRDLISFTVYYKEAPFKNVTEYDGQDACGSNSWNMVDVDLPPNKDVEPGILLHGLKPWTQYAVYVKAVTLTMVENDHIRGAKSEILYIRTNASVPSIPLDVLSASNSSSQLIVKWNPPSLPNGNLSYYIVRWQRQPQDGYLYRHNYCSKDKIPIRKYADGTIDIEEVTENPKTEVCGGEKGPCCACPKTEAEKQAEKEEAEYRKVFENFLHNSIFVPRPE
Insulin-like growth factor 1 receptor (Homo sapiens), sequence (P08069 741-1367 limits assumed): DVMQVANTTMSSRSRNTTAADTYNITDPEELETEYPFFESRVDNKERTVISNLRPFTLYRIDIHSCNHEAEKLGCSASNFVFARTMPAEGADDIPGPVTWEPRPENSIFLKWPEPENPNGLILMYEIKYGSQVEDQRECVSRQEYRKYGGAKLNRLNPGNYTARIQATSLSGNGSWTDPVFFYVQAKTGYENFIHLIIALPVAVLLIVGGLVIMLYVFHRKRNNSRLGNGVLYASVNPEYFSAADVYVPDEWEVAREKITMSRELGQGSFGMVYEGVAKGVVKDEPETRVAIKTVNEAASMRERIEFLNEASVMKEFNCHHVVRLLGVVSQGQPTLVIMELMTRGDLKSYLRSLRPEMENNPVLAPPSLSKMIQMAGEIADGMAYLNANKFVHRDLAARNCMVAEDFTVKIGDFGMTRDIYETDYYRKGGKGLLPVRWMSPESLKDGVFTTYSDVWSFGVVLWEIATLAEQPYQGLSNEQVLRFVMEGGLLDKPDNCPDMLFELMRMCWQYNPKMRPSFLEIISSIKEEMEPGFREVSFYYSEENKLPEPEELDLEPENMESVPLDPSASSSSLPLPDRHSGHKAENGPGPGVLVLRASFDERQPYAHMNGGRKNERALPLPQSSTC
Tyrosine-protein kinase ABL1 (Homo sapiens), sequence (P00519 whole entry): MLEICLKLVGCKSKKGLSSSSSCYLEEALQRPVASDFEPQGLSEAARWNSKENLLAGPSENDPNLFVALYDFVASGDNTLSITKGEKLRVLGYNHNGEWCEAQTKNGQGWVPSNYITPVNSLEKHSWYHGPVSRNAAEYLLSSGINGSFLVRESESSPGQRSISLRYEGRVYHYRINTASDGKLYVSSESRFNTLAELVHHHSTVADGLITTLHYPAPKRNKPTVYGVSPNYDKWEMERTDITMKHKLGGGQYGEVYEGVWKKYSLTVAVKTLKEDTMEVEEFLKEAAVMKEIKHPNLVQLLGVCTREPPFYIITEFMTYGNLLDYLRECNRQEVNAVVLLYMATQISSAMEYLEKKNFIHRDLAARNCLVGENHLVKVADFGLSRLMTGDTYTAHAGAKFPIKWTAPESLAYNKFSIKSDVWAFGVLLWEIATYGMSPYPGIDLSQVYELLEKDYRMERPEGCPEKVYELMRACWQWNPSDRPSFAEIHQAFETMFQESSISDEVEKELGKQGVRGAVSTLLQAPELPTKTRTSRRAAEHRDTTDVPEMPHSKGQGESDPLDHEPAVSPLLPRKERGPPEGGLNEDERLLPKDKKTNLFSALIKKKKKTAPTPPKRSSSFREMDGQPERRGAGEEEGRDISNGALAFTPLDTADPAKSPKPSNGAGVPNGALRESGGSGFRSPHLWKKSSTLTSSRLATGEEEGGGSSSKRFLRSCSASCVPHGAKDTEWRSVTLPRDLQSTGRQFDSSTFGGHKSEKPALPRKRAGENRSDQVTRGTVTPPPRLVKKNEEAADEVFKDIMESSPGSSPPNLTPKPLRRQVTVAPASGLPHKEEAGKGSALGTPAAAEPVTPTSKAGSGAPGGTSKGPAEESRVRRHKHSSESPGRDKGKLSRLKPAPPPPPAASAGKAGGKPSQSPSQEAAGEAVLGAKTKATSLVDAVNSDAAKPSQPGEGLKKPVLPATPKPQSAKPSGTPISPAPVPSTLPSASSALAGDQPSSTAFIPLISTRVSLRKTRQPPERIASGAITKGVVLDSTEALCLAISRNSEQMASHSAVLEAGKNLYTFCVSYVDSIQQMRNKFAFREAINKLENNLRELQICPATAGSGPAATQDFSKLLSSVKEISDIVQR
Mitogen-activated protein kinase 8 (Homo sapiens), sequence (P45983 whole entry): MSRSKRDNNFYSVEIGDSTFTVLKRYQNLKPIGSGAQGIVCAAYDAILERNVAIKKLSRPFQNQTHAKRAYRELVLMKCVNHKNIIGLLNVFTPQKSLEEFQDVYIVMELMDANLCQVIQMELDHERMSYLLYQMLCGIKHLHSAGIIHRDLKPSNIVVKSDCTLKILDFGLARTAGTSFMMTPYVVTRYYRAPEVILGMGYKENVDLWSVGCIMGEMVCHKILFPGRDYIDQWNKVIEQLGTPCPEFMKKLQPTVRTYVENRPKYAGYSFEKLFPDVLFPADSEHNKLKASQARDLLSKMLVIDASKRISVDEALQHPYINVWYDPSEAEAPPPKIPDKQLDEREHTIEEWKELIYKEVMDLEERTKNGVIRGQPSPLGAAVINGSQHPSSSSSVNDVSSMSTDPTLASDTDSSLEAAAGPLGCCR

Compound	inhibition [1]	inhibition [2]	inhibition [3]	inhibition [4]	inhibition [5]	inhibition [6]	inhibition [7]	inhibition [8]	inhibition [9]	inhibition [10]	inhibition [11]	inhibition [12]
Nc1nc(Nc2ccc3ncsc3c2)cc(N2CCC[C@H]2C(=O)NCCc2cccc(I)c2)n1	0%	7%	10%	2%	0%	0%	0%	6%	1%	0%	0%	0%
O=C(NC1Cc2ccccc2C1)c1cccc(Nc2ccnc(N3CCN(c4ccccc4)CC3)n2)c1	0%	11%	1%	6%	0%	0%	0%	9%	0%	0%	0%	9%
Cc1ccc(CN2CCN(c3nccc(C(C#N)c4ccccn4)n3)CC2)cc1 (stereo unspecified)	0%	5%	2%	4%	2%	0%	0%	7%	0%	0%	0%	4%
O=C(C1CCN(c2nccc(Nc3ccccc3)n2)CC1)N1CC[C@@H](O)C1	0%	8%	0%	3%	0%	0%	0%	7%	0%	0%	0%	4%
O=C(COc1ccccc1)N1CCN(c2nccc(Nc3ccc4ncsc4c3)n2)CC1	0%	8%	7%	0%	34%	0%	0%	49%	2%	0%	0%	13%
Cc1cccc(CN2CCN(c3cc(N(C)c4cccc(C)c4)ncn3)CC2)c1	0%	2%	1%	4%	9%	0%	3%	4%	0%	8%	0%	8%
Cc1cccc(Nc2nccc(Nc3cccc(C(=O)NCc4ccc(N(C)C)cc4)c3)n2)c1	0%	11%	0%	6%	0%	0%	3%	8%	0%	0%	0%	8%
CN(C)CC(C)(C)CNC(=O)[C@@H]1CCCN1c1nccc(Nc2ccccc2)n1	0%	0%	0%	1%	0%	0%	0%	10%	0%	0%	0%	0%
COc1ccc(NC(=O)Cc2ccc(Nc3cc(N(C)c4cccc(C)c4)ncn3)cc2)cn1	0%	13%	2%	2%	4%	0%	0%	2%	0%	4%	6%	1%
Cc1cccc(Oc2ccnc(N3CCN(CC(=O)Nc4cccc5c4CCCC5)CC3)n2)c1	0%	1%	16%	1%	0%	0%	3%	0%	5%	6%	0%	5%
Cc1cccc(Nc2ncnc3c2CN(C(=O)c2ccc(N(C)C)c4ccccc24)CC3)c1	0%	7%	1%	6%	0%	0%	0%	19%	0%	0%	3%	0%
O=C(CN1CCN(c2ncnc3c2CN(Cc2ccccc2)CC3)CC1)Nc1cc(F)ccc1F	0%	3%	3%	5%	0%	0%	4%	0%	0%	0%	0%	1%
CN(C)CC(C)(C)CNC(=O)C1CCN(c2cc(N3CCOCC3)nc(N)n2)CC1	0%	2%	0%	8%	0%	0%	0%	11%	0%	0%	0%	10%
CC(=O)N1CCN(C(=O)c2cccc(Nc3cc(N(C)c4cccc(C)c4)ncn3)c2)CC1	0%	47%	4%	9%	0%	0%	6%	0%	0%	0%	0%	17%
COC(=O)C(CO)NC(=O)[C@@H]1CCCN1c1nccc(Oc2cccc(C)c2)n1 (stereo partly specified)	0%	10%	7%	0%	5%	0%	0%	0%	0%	1%	0%	0%
O=C(NCc1cccnc1)c1cccc(-c2ccc(Nc3ccc4ncsc4c3)nn2)c1	0%	23%	0%	11%	55%	0%	0%	54%	16%	40%	32%	11%
Cc1cccc(N(C)c2cc(Nc3cccc(C(=O)NCc4ccncc4)c3)ncn2)c1	0%	53%	8%	6%	19%	0%	0%	0%	0%	6%	0%	26%
Cc1cccc(N(C)c2cc(N3CCN(CC(=O)Nc4nc(-c5ccccc5)cs4)CC3)ncn2)c1	0%	6%	0%	2%	0%	0%	3%	14%	0%	0%	6%	0%
